Results on one compound are retold here after ChEMBL document CHEMBL2321840, “Synthesis and structure-activity relationships of indazole arylsulfonamides as allosteric CC-chemokine receptor 4 (CCR4) antagonists” (J Med Chem, 2013).

Converted amounts (≈) assume the structure as drawn.

Data set [1] is described as follows: Plasma protein binding in CD rat by equilibrium dialysis technique. In kind it is ADME, cell-free. The note with it: read-out: PPB. A digest of the protocol:
(§1)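 Rapid equilibrium dialysis in CD rat, beagle dog or human plasma, with compound at a nominal 1 μg/mL; n = 3.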
(In equilibrium dialysis only unbound substance equilibrates across the membrane.)

Data set [2] relates to Rattus norvegicus. As to the kind of experiment: Cardiotoxicity in rat at 30 to 300 mg/kg, po. The arrangement: dose 30-300 mg/kg, route oral. Conditions: in vivo. It is filed as toxicity, organism-based. Put shortly:
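Conscious rats were given oral doses of 30, 100 and 300 mg/kg. Body temperature, cardiovascular and electrocardiographic parameters were monitored.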

The species named for data set [3] is Oryctolagus cuniculus. As to the kind of experiment: Cardiotoxicity in rabbit assessed as effect on contractility. In kind it is toxicity.
Data set [4] deals with HepG2. The experiment in a line: Cytotoxicity in human HepG2 cells assessed as effect on mitochondria. It is filed as cell-based.
For data set [5], the target named is T1, Solute carrier organic anion transporter family member 1B1 (Homo sapiens, UniProt Q9Y6L6).
T1 sequence (Q9Y6L6 whole entry): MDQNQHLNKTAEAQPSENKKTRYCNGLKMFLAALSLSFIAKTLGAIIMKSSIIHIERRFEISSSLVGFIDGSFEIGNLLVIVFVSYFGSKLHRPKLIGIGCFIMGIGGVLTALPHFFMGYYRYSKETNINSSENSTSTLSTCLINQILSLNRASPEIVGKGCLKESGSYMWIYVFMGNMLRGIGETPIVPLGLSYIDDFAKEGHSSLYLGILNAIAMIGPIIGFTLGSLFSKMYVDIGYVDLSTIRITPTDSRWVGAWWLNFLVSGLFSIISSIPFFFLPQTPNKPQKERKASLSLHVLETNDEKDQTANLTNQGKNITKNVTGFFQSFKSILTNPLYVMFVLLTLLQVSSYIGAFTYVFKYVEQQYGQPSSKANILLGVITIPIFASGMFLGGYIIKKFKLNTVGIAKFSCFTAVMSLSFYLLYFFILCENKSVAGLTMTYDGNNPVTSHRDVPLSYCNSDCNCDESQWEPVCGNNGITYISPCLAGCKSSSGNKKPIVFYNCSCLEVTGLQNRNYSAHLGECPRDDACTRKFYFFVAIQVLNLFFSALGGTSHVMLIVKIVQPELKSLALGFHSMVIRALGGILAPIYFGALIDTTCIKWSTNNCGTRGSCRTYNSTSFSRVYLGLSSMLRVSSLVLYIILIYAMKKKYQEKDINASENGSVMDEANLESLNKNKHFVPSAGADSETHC
As to the kind of experiment: Antagonist activity at OATP1B1 (unknown origin) by [35S]GTPgammaS binding assay. It is filed as functional.

The target of data set [6] is Acetylcholine receptor subunit alpha (Homo sapiens) (UniProt P02708). As to the kind of experiment: Antagonist activity at nAChR alpha1 (unknown origin) by [35S]GTPgammaS binding assay. In kind it is functional.
Acetylcholine receptor subunit alpha (Homo sapiens), sequence (P02708 whole entry): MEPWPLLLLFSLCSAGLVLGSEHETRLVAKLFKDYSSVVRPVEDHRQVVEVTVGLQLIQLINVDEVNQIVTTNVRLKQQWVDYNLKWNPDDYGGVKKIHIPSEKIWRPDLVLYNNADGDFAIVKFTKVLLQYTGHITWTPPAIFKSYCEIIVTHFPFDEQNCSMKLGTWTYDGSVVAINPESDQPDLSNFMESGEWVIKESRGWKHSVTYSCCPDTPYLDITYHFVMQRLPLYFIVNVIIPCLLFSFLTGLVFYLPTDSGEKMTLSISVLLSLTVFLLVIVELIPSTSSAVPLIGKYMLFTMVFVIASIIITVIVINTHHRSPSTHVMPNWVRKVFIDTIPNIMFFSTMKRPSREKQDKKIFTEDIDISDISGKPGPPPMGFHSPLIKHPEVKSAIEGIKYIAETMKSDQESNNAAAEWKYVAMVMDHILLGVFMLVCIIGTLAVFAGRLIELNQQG
In data set [7] the target is C-X-C chemokine receptor type 4 (Homo sapiens, UniProt P61073). The experiment in a line: Antagonist activity at CXCR4 receptor (unknown origin) by [35S]GTPgammaS binding assay. It is filed as functional. For orientation: Binding of GTPγS marks nucleotide exchange on a G protein.
C-X-C chemokine receptor type 4, sequence (P61073 whole entry): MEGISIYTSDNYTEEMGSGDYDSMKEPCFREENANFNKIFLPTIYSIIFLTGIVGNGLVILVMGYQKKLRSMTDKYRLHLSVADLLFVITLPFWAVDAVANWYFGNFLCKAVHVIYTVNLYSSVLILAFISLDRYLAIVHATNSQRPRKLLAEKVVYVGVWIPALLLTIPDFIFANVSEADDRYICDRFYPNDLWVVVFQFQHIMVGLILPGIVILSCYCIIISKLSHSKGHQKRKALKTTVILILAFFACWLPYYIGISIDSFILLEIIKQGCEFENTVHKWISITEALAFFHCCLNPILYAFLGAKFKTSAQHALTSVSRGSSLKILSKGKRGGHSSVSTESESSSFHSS
Data set [8] concerns the target C-C chemokine receptor type 5 (Homo sapiens, UniProt P51681). The experiment in a line: Antagonist activity at CCR5 receptor (unknown origin) by [35S]GTPgammaS binding assay. It is filed as functional.
Data set [9] addresses T2, C-X-C chemokine receptor type 2 (Homo sapiens, UniProt P25025).
T2 sequence (P25025 whole entry): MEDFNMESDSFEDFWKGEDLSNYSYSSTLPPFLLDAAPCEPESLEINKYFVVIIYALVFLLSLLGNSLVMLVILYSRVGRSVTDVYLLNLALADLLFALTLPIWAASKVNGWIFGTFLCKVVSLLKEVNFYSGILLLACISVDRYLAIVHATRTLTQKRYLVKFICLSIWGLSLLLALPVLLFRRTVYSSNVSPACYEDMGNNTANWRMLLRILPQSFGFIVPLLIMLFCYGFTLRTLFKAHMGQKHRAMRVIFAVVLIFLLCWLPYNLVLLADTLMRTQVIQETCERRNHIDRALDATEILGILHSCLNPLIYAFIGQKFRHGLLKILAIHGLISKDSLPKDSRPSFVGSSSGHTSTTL
The experiment in a line: Antagonist activity at CXCR2 receptor (unknown origin) by [35S]GTPgammaS binding assay. It is filed as functional.

The target in data set [10] is T3, C-C chemokine receptor type 10 (Homo sapiens, UniProt P46092).
T3 sequence (P46092 whole entry): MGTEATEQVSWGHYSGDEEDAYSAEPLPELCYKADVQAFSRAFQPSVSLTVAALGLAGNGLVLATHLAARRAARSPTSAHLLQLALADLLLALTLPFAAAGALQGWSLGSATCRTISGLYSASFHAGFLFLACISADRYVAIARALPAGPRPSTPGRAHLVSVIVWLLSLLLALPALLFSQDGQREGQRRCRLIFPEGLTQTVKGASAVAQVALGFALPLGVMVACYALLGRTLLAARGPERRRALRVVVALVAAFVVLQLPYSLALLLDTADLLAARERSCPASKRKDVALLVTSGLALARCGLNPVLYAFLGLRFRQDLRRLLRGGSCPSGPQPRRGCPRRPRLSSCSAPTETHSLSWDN
The experiment in a line: Antagonist activity at CCR10 receptor (unknown origin) by [35S]GTPgammaS binding assay. In kind it is functional.

The target in data set [11] is T4, C-X-C chemokine receptor type 1 (Homo sapiens, UniProt P25024).
T4 sequence (P25024 whole entry): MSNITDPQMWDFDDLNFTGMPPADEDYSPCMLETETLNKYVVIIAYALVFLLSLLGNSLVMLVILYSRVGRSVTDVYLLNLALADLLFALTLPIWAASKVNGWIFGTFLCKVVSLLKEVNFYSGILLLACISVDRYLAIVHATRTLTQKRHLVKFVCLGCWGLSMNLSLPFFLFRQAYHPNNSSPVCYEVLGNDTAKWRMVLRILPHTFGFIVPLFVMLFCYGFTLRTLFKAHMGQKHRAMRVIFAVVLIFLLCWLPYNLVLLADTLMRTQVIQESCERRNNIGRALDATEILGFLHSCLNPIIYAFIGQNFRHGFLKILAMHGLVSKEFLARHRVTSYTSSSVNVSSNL
As to the kind of experiment: Antagonist activity at CXCR1 receptor (unknown origin) by [35S]GTPgammaS binding assay. In kind it is functional.

The nature of data set [12]: Equilibrium solubility of the compound in Britton-Robinson buffer at pH 8 after 24 hrs by HPLC analysis. It is filed as physicochemical. Put shortly: (§2)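 Solid compound was equilibrated 24 h in Britton–Robinson buffer at the stated pH. Dissolved compound was quantified by HPLC.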
The nature of data set [13]: Equilibrium solubility of the compound in Britton-Robinson buffer at pH 2 after 24 hrs by HPLC analysis. In kind it is physicochemical. A digest of the protocol:
as §2

Data set [14] can be described thus: Equilibrium solubility of the compound in saline after 24 hrs by HPLC analysis. It is filed as physicochemical. Put shortly: (§3)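 Solid compound was equilibrated 24 h in the stated medium: water, SGF pH 1.6, FeSSIF pH 6.5, FaSSIF pH 6.5 or saline. Dissolved compound was quantified by HPLC.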
Data set [15] is described as follows: Equilibrium solubility of the compound in fed-state simulated intestinal fluid at pH 6.5 after 24 hrs by HPLC analysis. In kind it is physicochemical. A digest of the protocol: as §3
Data set [16] in a line: Equilibrium solubility of the compound in water after 24 hrs by HPLC analysis. It is filed as physicochemical. A digest of the protocol: as §3
The nature of data set [17]: Equilibrium solubility of the compound in simulated gastric fluid at pH 1.6 after 24 hrs by HPLC analysis. In kind it is physicochemical. A digest of the protocol:
as §3

Data set [18] can be described thus: Plasma protein binding in human by equilibrium dialysis technique. In kind it is ADME, cell-free. The note with it: read-out: PPB (converted). Put shortly:
as §1

The nature of data set [19]: Kinetic solubility of the compound by chemiluminescent nitrogen detection assay. It is filed as physicochemical. Conditions: read-out: Kinetic_solubility.
A short description of data set [20]: Lipophilicity, log D of the compound by chromatographic analysis. In kind it is physicochemical. A digest of the protocol: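 Chromatographic log D measured at pH 7.4.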

C-C chemokine receptor type 5, sequence (P51681 whole entry): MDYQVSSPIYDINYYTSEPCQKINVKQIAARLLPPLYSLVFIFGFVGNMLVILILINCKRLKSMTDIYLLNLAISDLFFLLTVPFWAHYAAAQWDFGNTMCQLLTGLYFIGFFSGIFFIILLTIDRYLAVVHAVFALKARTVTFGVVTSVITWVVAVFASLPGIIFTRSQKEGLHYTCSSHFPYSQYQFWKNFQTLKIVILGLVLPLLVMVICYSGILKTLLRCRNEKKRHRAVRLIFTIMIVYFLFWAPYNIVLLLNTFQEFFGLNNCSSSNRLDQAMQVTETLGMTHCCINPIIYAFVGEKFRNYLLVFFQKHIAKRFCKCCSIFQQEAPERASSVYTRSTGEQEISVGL

As a reminder, the IC50 is the concentration that gives 50% inhibition. For orientation: thermodynamic solubility means the concentration in solution at equilibrium with solid. The term chromatographic logD denotes a lipophilicity value derived from retention on a column. With `COc1cccc2c1c(NS(=O)(=O)c1ccc(Cl)s1)nn2Cc1cccc(CNC(=O)C(C)(C)O)c1`, the fraction unbound is at most 0.01 in data set [1] and 0.01 in [18]. Also, the Activity entry in data set [2], in data set [3] and in data set [4] was “Non-toxic” in each case. In addition, the IC50 in [5] is 0.398 µM; in [7], above 10 µM; in data set [8], 6.31 µM; in [9], above 10 µM; in [10] it was above 10 µM; in data set [11], above 10 µM. This compound displayed a pXC50 in data set [6] of 5.1. For the same compound, the thermodynamic solubility at 24 h in data set [12] is 56 µg/mL (≈ 102 µM); in data set [13] it was 3 µg/mL (≈ 5.46 µM); in data set [14] it was 73 µg/mL (≈ 133 µM); in [15], 23 µg/mL (≈ 41.9 µM); in data set [16], 57 µg/mL (≈ 104 µM); in data set [17], 1 µg/mL (≈ 1.82 µM). Moreover, the solubility kinetic in [19] is at least 162 µg/mL. Moreover, in data set [20], the chromatographic logD was 4.3.
